The source made the active and inactive calls. No cut-off for these calls is given here.
Columns and labels:
[1] = target: T1, Protein cereblon/Cyclin-dependent kinase 6 (Mus musculus) (UniProt Q8C7D2+Q64261); assay: Protac activity at CRBN/CDK6 in mouse B16F10 cells assessed as induction of CDK6 protein degradation after 12 hrs by Western blot analysis; type: cell-based; details: B16-F10, dose 62.5-1000 nM
In short: (§1)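 B16F10 and A375 cells treated with DMSO or serial dilutions of compound for 12 h (concentration series), or for the indicated times (time course). CDK2, CDK4 and CDK6 protein levels determined by western blot.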

[2] = target: Protein cereblon/Cyclin-dependent kinase 6 (Homo sapiens) (UniProt Q00534+Q96SW2); assay: Protac activity at CRBN/CDK6 in human A-375 cells assessed as induction of CDK6 protein degradation at 1000 nM by Western blot analysis; type: cell-based; details: time hrs <=12, TDE = time-dependent effect; in short: as §1
A-375 [3] = assay: Induction of cell cycle arrest in human A-375 cells assessed as accumulation at G1 phase at 500 uM incubated for 48 hrs by propidium iodide staining based flow cytometry (reference value: 58.26%); type: functional
In short: (§2)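 Tumor cells incubated 48 h in complete medium with compound or DMSO at various concentrations, stained with propidium iodide, and DNA content read by flow cytometry. G0/G1, S and G2/M fractions reported; mean ± SD, n = 3, Student's t-test.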

[4] = target: T1, Protein cereblon/Cyclin-dependent kinase 6 (Mus musculus); assay: Protac activity at CRBN/CDK6 in mouse B16F10 cells assessed as induction of CDK6 protein degradation at 100 nM for 6 hrsin presence of Ribociclib by Western blot analysis; type: cell-based; details: B16-F10, time 6.0 hrs
[5] = target: T1, Protein cereblon/Cyclin-dependent kinase 6 (Mus musculus); assay: Protac activity at CRBN/CDK6 in mouse B16F10 cells assessed as induction of CDK6 protein degradation at 100 nM for 6 hrsin presence of methyl 6-(7-cyclopentyl-6-(dimethylcarbamoyl)-7H-pyrrolo[2,3-d]pyrimidin-2-ylamino)nicotinate by Western blot analysis; type: cell-based; details: B16-F10, time 6.0 hrs
In short: (§3)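 B16F10 cells pre-treated 2 h with DMSO, pomalidomide (10 μM), MG132 (20 μM) or a parent CDK ligand, then exposed to 100 nM degrader for 6 h. CDK2/4/6 protein levels read by western blot.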

B16-F10 [6] = assay: Inhibition of colony formation in mouse B16F10 cells at 50 to 100 nM measured after 7 days by crystal violet staining based colony formation assay; type: functional, cell-based; details: dose 50-100 nM, time 7.0 day
In short: (§4)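 Colony formation (long-term growth) assay in A375 and B16F10 cells under continuous compound exposure for 7 days, then clonogenic growth quantified. Mean ± SD, n = 3; Student's t-test.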

B16-F10 [7] = assay: Induction of apoptosis in mouse B16F10 cells assessed as decrease in Bcl-2 level upto 1000 nM incubated for 48 hrs by Western blot analysis; type: functional, cell-based; details: dose nM <=1000, time 48.0 hrs
In short: (§5)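 A375 and B16F10 cells incubated with compound for 48 h. Cleaved caspase-3, cleaved PARP, total P53, Bcl-2 and Bax measured by western blot.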

A-375 [8] = assay: Induction of cell cycle arrest in human A-375 cells assessed as accumulation at G2 phase at 1000 uM incubated for 48 hrs by propidium iodide staining based flow cytometry (reference value: 12.42%); type: functional; in short: as §2
A-375 [9] = assay: Induction of apoptosis in human A-375 cells assessed as late apoptotic cells at 500 nM incubated for 48 hrs by Annexin V-FITC/PI staining based flow cytometry (reference value: 3.28%); type: functional
A-375 [10] = assay: Induction of apoptosis in human A-375 cells assessed as necrotic cells at 1000 nM incubated for 48 hrs by Annexin V-FITC/PI staining based flow cytometry (reference value: 0.602%); type: functional
B16-F10 [11] = assay: Induction of cell cycle arrest in mouse B16-F10 cells assessed as accumulation at G1 phase at 100 uM incubated for 48 hrs by propidium iodide staining based flow cytometry (reference value: 52.59%); type: functional
B16-F10 [12] = assay: Induction of apoptosis in mouse B16F10 cells assessed as increase in cleaved PARP level incubated for 48 hrs by Western blot analysis; type: functional, cell-based; details: dose nM <=1000, time 48.0 hrs; in short: as §5
[13] = target: T1, Protein cereblon/Cyclin-dependent kinase 6 (Mus musculus); assay: Protac activity at CRBN/CDK6 in mouse B16F10 cells assessed as induction of CDK6 protein degradation at 100 nM for 6 hrs in presence of proteasome inhibitor MG132 by Western blot analysis; type: cell-based; details: B16-F10; in short: as §3
B16-F10 [14] = assay: Cytotoxicity against mouse B16F10 cells assessed as reduction in cell viability after 72 hrs by MTT assay; type: functional, cell-based; details: B16-F10, 72 h
In short: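 Cells exposed to compound for 72 h and viability read by MTT; IC50 from three independent experiments.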

B16-F10 [15] = assay: Induction of cell cycle arrest in mouse B16F10 cells assessed as accumulation at G2/M phase upto 100 uM incubated for 48 hrs by propidium iodide staining based flow cytometry; type: functional; details: dose microM <=100, time 48.0 hrs
A-375 [16] = assay: Induction of apoptosis in human A-375 cells assessed as late apoptotic cells at 250 nM incubated for 48 hrs by Annexin V-FITC/PI staining based flow cytometry (reference value: 3.28%); type: functional
[17] = target: T2, Protein cereblon/Cyclin-dependent kinase 2 (Mus musculus) (UniProt P97377+Q8C7D2); assay: Protac activity at CRBN/CDK2 in mouse B16F10 cells assessed as induction of CDK2 protein degradation at 100 nM for 6 hrsin presence of Pomalidomide by Western blot analysis; type: cell-based; details: B16-F10, time 6.0 hrs; in short: as §3
[18] = AUC (0 to 12 hrs) in Sprague-Dawley rat at 200 mg/kg, po; type: ADME, organism-based; parameters: time < 12 hr, route oral, dose 200 mg/kg; details: in vivo
In short: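 Single oral dose of 200 mg/Kg to SD rats (n = 3). Prodrug and released active degrader quantified in plasma over 0–12 h; Cmax, Tmax and AUC0-12 derived by non-compartmental model.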

A-375 [19] = assay: Induction of apoptosis in human A-375 cells assessed as viable cells at 500 nM incubated for 48 hrs by Annexin V-FITC/PI staining based flow cytometry (reference value: 93.3%); type: functional; details: read-out: Activity
B16-F10 [20] = assay: Induction of apoptosis in mouse B16F10 cells assessed as increase in cleaved caspase 3 level incubated for 48 hrs by Western blot analysis; type: functional, cell-based; details: dose nM <=1000, time 48.0 hrs; in short: as §5
A-375 [21] = assay: Induction of apoptosis in human A-375 cells assessed as early apoptotic cells at 1000 nM incubated for 48 hrs by Annexin V-FITC/PI staining based flow cytometry (reference value: 2.82%); type: functional
[22] = Tmax in Sprague-Dawley rat at 10 mg/kg, iv; type: ADME, organism-based; details: in vivo
In short: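 SD rats, n = 3, single dose of prodrug: IV by tail vein at 10 mg/Kg, or PO at 200 mg/Kg. Plasma levels of prodrug and released active degrader followed over 0–12 h. Parameters derived by a non-compartmental model.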

A-375 [23] = assay: Inhibition of colony formation in human A-375 cells at 250 to 500 nM measured after 7 days by crystal violet staining based colony formation assay; type: functional, cell-based; details: dose 250-500 nM, time 7.0 day; in short: as §4
[24] = target: T2, Protein cereblon/Cyclin-dependent kinase 2 (Mus musculus); assay: Protac activity at CRBN/CDK2 in mouse B16F10 cells assessed as induction of CDK2 protein degradation at 100 nM for 6 hrs in presence of proteasome inhibitor MG132 by Western blot analysis; type: cell-based; details: B16-F10; in short: as §3
A-375 [25] = assay: Induction of apoptosis in human A-375 cells assessed as necrotic cells at 250 nM incubated for 48 hrs by Annexin V-FITC/PI staining based flow cytometry (reference value: 0.602%); type: functional

T1 sequence (Q64261 whole entry, looked up): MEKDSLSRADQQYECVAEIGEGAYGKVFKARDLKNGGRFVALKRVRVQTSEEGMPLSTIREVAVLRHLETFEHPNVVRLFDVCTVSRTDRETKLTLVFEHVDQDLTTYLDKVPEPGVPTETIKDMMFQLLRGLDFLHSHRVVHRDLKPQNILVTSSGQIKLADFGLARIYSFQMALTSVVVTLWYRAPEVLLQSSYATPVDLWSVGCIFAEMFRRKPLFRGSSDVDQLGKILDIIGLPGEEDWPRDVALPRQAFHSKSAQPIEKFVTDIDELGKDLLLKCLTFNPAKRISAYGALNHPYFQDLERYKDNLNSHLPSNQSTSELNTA
T1 sequence (Q8C7D2 whole entry, looked up): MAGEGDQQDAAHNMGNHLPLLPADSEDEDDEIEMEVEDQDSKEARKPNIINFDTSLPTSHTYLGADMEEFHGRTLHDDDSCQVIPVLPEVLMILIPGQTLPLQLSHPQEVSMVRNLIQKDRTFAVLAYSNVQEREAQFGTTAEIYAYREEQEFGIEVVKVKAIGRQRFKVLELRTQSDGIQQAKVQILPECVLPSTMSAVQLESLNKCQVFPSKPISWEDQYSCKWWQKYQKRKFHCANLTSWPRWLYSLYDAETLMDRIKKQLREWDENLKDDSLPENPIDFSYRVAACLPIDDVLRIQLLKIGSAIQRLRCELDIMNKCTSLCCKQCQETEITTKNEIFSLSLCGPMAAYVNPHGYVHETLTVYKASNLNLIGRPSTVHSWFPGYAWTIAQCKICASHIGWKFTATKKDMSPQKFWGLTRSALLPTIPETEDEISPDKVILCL
T2 sequence (Q8C7D2 whole entry, looked up, other chains not shown): as the sequence (Q8C7D2 whole entry, looked up) above
Chain of Protein cereblon/Cyclin-dependent kinase 6 (Homo sapiens) (Q00534 whole entry, looked up): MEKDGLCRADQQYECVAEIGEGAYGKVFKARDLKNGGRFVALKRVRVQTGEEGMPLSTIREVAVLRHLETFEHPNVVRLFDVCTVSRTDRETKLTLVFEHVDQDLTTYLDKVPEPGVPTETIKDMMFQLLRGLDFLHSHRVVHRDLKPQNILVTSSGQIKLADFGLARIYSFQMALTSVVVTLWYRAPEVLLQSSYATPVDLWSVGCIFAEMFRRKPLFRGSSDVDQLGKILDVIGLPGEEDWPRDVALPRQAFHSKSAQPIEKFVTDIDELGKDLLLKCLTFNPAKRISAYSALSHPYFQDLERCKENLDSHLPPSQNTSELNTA
Chain of Protein cereblon/Cyclin-dependent kinase 6 (Homo sapiens) (Q96SW2 whole entry, looked up): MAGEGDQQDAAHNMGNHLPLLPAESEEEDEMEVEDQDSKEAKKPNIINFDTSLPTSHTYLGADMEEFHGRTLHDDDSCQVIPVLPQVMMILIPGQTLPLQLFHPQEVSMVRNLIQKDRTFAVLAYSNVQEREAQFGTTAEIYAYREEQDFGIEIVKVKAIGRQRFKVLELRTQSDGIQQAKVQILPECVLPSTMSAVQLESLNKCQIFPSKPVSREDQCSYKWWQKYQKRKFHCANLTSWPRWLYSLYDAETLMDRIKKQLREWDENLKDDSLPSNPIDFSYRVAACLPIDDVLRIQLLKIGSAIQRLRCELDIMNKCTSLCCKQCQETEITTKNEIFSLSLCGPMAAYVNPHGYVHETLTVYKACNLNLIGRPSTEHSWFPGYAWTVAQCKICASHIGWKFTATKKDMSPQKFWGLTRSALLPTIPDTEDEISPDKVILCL

Question: With CN(C)C(=O)c1cc2cnc(Nc3ccc(C(=O)NCCCCCCNc4cccc5c4C(=O)N(C4CCC(=O)NC4=O)C5=O)cc3)nc2n1C1CCCC1 (stereo not given) as the compound, how does the Activity [1] read?
Answer: Dose-dependent effect

Question: What about the Activity [2] of the same compound?
Answer: Tde

Question: What about the Activity (A-375 [3]) of the same compound?
Answer: 73.45%

Question: What about the Activity [4] of the same compound?
Answer: inactive

Question: And the Activity [5]?
Answer: inactive

Question: And the inhibition (B16-F10 [6])?
Answer: Active

Question: And the Activity (B16-F10 [7])?
Answer: Active

Question: What about the Activity (A-375 [8]) of the same compound?
Answer: 16.68%

Question: And the Activity (A-375 [9])?
Answer: 5.1%

Question: What about the Activity (A-375 [10]) of the same compound?
Answer: 0.273%

Question: What about the Activity (B16-F10 [11]) of the same compound?
Answer: 52.42%

Question: What about the Activity (B16-F10 [12]) of the same compound?
Answer: Dose-dependent effect

Question: And the Activity [13]?
Answer: inactive

Question: What about the IC50 (B16-F10 [14]) of the same compound?
Answer: 97.6 nM

Question: And the Activity (B16-F10 [15])?
Answer: Active

Question: And the Activity (A-375 [16])?
Answer: 3.78%

Question: And the Activity [17]?
Answer: inactive

Question: And the AUC [18]?
Answer: 823 µg·h/mL

Question: What about the viability at 0.5 µM (A-375 [19]) of the same compound?
Answer: 85.2%

Question: What about the Activity (B16-F10 [20]) of the same compound?
Answer: Dose-dependent effect

Question: And the Activity (A-375 [21])?
Answer: 29.3%

Question: What about the Tmax [22] of the same compound?
Answer: 45 min

Question: And the inhibition (A-375 [23])?
Answer: Active

Question: And the Activity [24]?
Answer: inactive

Question: And the Activity (A-375 [25])?
Answer: 0.144%
